# Activity calls are given as the source filed them.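 Rule for the calls, unless noted: active = compounds giving at least 50% inhibition in the cell-based MKP-3 phosphatase rescue imaging test; inactive = the rest.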
# Assays:
# [1] = inhibitors of TNFa-induced NFkB p65 translocation, primary screen, imaging, HUVEC, MLSMR starter and 10KST1 sets (AID 438;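 active = inhibition above 20% together with a positive visual image hit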;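 note: compound added about 3h40 before a 20 min TNFalpha stimulation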;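 for inhibition: signal is the nuclear over cytoplasmic p65 intensity ratio per well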); conditions: HUVEC TNFa-induced p65 nuclear translocation; cell count: measured here: nuclei count (cytotoxicity indicator), at 2.08 µM; inhibition: at 2 µM, stronger effect = higher value, 0% TNFa-plus-vehicle, 100% no-TNFa wells
# [2] = endothelial E-selectin expression blockers – imaging, HUVEC, immunofluorescence, MLSMR starter and 10KST1 sets, primary screen (AID 487;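 active = visually confirmed hit in the image check and inhibition above 20%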;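 for inhibition: signal is fraction of cell area covered by stained E-selectin grains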;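 for nuclei count: 100% = median nuclei count of all wells on the same plate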); conditions: HUVEC TNFalpha-induced E-selectin immunofluorescence imaging, at 2 µM; inhibition: stronger effect = higher value; nuclei count: measured here: cell number, toxicity
# [3] = Primary imaging screen for DUSP6 inhibitors that restore phospho-Erk in transfected HeLa cells, chemical complementation (AID 609); conditions: HeLa MKP-3 transfected, phospho-Erk imaging KS statistic, at 10 µM, cells stimulated with TPA for 15 min;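 for inhibition: phospho-Erk level distribution per well compared with pooled transfected vehicle control wells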
# [4] = molecular target: Dual specificity protein phosphatase 6 (Homo sapiens) (UniProt Q16828); experiment: as above; conditions: HeLa MKP-3 transfected, phospho-Erk imaging KS statistic; at 10 µM; stronger effect = higher value; cells stimulated with TPA for 15 min
# [5] = molecular target: Voltage-gated potassium channel subunit beta-2 (Rattus norvegicus) (UniProt P62483); experiment: inhibitors of rat Kvbeta2 reductase activity – biochemical, NADPH fluorescence, primary screen (AID 622;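 active = fluorescence slope higher than the sample average by over 3 SD, cut at about -0.22 in these data, passing the limit was not always enough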;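 note: slope of raw intensity against log time taken from 70 to 1610 s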); conditions: recombinant KvBeta, 4-cyanobenzaldehyde reduction, at 10 µM, stronger effect = higher value
# [6] = molecular target: Voltage-gated potassium channel subunit beta-2 (Rattus norvegicus) (UniProt P62483); experiment: enhancers of rat Kvbeta2 NADPH turnover – biochemical, NADPH fluorescence, primary screen (AID 623;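 active = NADPH fluorescence slope more negative than the mean of all samples by about 3 SD, 99.7% confidence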;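 note: fluorescence intensity change per second fitted from 20 to 320 s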); conditions: Recombinant KvBeta, NADPH fluorescence decrease slope, 10 min; at 10 µM; stronger effect = lower value
# [7] = molecular target: Muscarinic acetylcholine receptor M4 (Homo sapiens) (UniProt P08173); experiment: M4-linked GIRK flux change, two-sided – cell-based, HEK293 M4/GIRK, thallium flux, BTC-AM, M4 allosteric agonist project, primary screen (AID 625;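 active = fluorescence slope after compound addition differing from the mean of all tested samples at 99.7% confidence, mostly higher but some lower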;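 note: thallium influx through GIRK channels coupled to M4 in HEK293 cells with BTC-AM dye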); conditions: at 10 µM, actives lie on both sides
# Procedure, shortened: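 Material: M4/GIRK1/GIRK2 stable HEK293 cell line. Medium: pH 7.3 thallium assay buffer. Dosing: single compound concentration, 10 µM final. Schedule: 1 h dye loading, 2 min kinetic read. Measured by: kinetic fluorescence with BTC-AM dye. Read-out: post-addition slope, 15–24 s, of baseline-normalized fluorescence. Benchmarks: carbachol and DMSO controls.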
# [8] = inhibitors of larval lipid processing in zebrafish, primary screen, whole organism, PED6 fluorescence, gall bladder and intestine (AID 686;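 active = a full or partial loss of lipid-probe fluorescence in the fish gall bladder, intestine or both, judged by eye; inactive = no fluorescence loss, or compound toxic to the fish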;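 note: larvae 5 to 7 days old with five fish per well; signal comes from phospholipase A2 cleavage of quenched PED6 carried via bile; overnight exposure to compound and PED6 before scoring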); conditions: Zebrafish larvae PED6 lipid processing, fluorescence scoring; screened at 20 µM (by protocol)
# Procedure, shortened: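 System: live zebrafish larvae aged 5-7 days, whole organism; measure: graded gall bladder and intestinal fluorescence inhibition per well; incubation: overnight exposure; reagent: ingested quenched lipid PED6 at 100 nM; signal: By-eye fluorescence microscopy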
# [9] = loss of swimming-algae plug formation – whole organism, Chlamydomonas reinhardtii, WT vs cilia-less mutant, absorbance, 96-well, primary screen (AID 463189;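 active = inhibition at or above 50% relative to wild type and mutant plate controls; inactive = inhibition below 50%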;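 note: 0% = wild type cc124 cells in DMSO and 100% = ciliumless bld1 mutant cells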); conditions: Chlamydomonas reinhardtii gravitaxis, OD600 absorbance, 2 days; at 10 µM; stronger effect = higher value
# [10] = measured here: cell density z-score
# [11] = measured here: nuclear c-Myc green intensity z-score
# [12] = measured here: nuclear pErk red intensity z-score, stronger effect = higher value
# Sequence of Voltage-gated potassium channel subunit beta-2 (Rattus norvegicus) (P62483 whole entry, looked up): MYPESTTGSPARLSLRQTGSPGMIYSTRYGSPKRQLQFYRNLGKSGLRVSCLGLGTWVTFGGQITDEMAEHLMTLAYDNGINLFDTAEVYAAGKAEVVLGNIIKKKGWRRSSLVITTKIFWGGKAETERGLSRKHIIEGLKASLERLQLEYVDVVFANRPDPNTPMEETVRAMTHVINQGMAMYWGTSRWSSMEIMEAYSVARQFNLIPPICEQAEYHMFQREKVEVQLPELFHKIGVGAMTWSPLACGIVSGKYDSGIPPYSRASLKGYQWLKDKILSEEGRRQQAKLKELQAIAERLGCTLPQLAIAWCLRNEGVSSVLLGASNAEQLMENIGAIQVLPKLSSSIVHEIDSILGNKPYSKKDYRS
# Sequence of Muscarinic acetylcholine receptor M4 (Homo sapiens) (P08173 whole entry, looked up): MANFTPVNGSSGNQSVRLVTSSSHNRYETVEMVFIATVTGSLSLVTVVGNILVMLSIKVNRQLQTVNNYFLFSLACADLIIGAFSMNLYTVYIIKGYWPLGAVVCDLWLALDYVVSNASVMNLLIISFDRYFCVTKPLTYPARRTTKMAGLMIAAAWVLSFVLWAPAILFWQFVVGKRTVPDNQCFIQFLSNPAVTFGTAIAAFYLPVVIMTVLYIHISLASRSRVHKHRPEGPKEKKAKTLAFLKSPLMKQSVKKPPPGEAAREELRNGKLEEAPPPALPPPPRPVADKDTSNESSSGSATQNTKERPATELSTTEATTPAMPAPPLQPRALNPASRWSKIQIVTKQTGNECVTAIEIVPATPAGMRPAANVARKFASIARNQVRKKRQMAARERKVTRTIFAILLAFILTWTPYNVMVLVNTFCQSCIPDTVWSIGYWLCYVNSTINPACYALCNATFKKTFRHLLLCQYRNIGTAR
# Sequence of Dual specificity protein phosphatase 6 (Homo sapiens) (Q16828 whole entry, looked up): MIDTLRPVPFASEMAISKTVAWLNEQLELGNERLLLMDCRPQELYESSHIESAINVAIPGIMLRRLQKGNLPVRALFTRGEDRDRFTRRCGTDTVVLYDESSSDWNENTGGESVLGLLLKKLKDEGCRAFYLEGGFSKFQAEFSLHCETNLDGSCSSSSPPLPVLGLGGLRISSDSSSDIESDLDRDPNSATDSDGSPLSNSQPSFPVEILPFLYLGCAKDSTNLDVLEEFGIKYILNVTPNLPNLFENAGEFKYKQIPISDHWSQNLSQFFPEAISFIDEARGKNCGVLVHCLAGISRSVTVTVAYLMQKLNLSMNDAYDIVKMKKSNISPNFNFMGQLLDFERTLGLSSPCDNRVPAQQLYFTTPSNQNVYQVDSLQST
Compound,cell count [1],inhibition [1],inhibition [2],nuclei count [2],"z-score [3, 10]","z-score [3, 11]","z-score [3, 12]",inhibition [4],fluorescence slope [5],NADPH fluorescence slope [6],fluorescence slope [7],outcome [8],inhibition [9]
COC(=O)C(NC(=O)c1ccco1)(Nc1nc(C)cs1)C(F)(F)F (centres undefined),365,-1.1% (inactive),-89.2% (inactive),178%,-0.487,0.248,1.38,-6.59% (inactive),-0.459 (inactive),-9.6e-05 (inactive),0.00502 (inactive),inactive,14.1% (inactive)
CCC(NC(=O)NC1=NCCS1)(C(F)(F)F)C(F)(F)F,772,2.9% (inactive),-60% (inactive),150%,0.622,-0.646,0.179,20.2% (inactive),-0.433 (inactive),-7.2e-05 (inactive),0.00527 (inactive),inactive,-2.29% (inactive)
CCOC(=O)CSc1nnc2n(Cc3ccccc3)c(=O)c3c4c(sc3n12)CCC4,364,0.8% (inactive),49.8% (inactive),168%,-0.465,-0.253,1.89,13.4% (inactive),-0.428 (inactive),-0.000132 (inactive),0.00471 (inactive),active; weak signal in gallbladder and intestine,0.799% (inactive)
Cc1ccc(CNC(=O)c2cc3c(=O)n4ccccc4nc3n(Cc3ccco3)c2=N)cc1,620,2.6% (inactive),18.3% (inactive),134%,-0.0379,0.826,-0.239,-2.29% (inactive),-0.456 (inactive),-4.8e-05 (inactive),0.00363 (inactive),active; weak signal in gallbladder and intestine,32.6% (inactive)
Cc1cccn2c(=O)c3cc(C(=O)NCc4cccnc4)c(=N)n(C)c3nc12,734,7.8% (inactive),-3.9% (inactive),154%,-0.252,0.503,1.16,7.83% (inactive),-0.403 (inactive),-4.4e-05 (inactive),0.00535 (inactive),inactive,2.07% (inactive)
CCCCCOC(=O)Cc1c(C)nc(-c2ccccc2)[nH]c1=O,373,-0.5% (inactive),-157% (inactive),157%,1.82,-0.595,-0.463,30.7% (inactive),-0.474 (inactive),-7.9e-05 (inactive),0.00469 (inactive),inactive,32% (inactive)
CN(C)CCCNCCCCNC(=O)/C=N/O,458,3.8% (inactive),-56.6% (inactive),143%,-0.174,-0.575,1.08,17.7% (inactive),-0.441 (inactive),-3.9e-05 (inactive),0.00523 (inactive),inactive,6.6% (inactive)
C=CCOn1c(=O)c(-c2ccc(OC)cc2)[n+]([O-])c2ccccc21,586,-10.1% (inactive),-77.9% (inactive),148%,0.271,0.00215,-0.813,13.9% (inactive),-0.416 (inactive),-5.2e-05 (inactive),0.00502 (inactive),inactive,19.7% (inactive)
COCC(C)Nc1ncnc2c1cnn2-c1ccc(Cl)cc1 (centres undefined),607,-19.2% (inactive),-34.4% (inactive),170%,1.51,-0.865,0.282,3.42% (inactive),-0.398 (inactive),-1.2e-05 (inactive),0.00516 (inactive),inactive,18.7% (inactive)
COc1cccc(C(=O)N2CCN(Cc3ccccn3)CC2)c1OC,503,-5.7% (inactive),-70.6% (inactive),158%,-2.51,0.355,0.989,-12.3% (inactive),-0.466 (inactive),-5.6e-05 (inactive),0.00645 (inactive),inactive,1.71% (inactive)
CCCc1cc(NCCCCO)n2c(nc3ccccc32)c1C#N,484,-2.4% (inactive),-67.8% (inactive),112%,-0.769,-0.182,0.272,21.8% (inactive),-0.238 (inactive),-2.1e-05 (inactive),0.00464 (inactive),inactive,26.9% (inactive)
O=C(O)C1[C@H]2C(=O)N(Cc3cccs3)C[C@]23C=C[C@H]1O3 (some centres undefined),598,-10.3% (inactive),-12.8% (inactive),189%,0.152,1.12,-0.313,6.04% (inactive),-0.481 (inactive),-8e-05 (inactive),0.00643 (inactive),inactive,-4.98% (inactive)
Cc1nnc(N2CCCCC2)c2ccccc12,511,-5.6% (inactive),59.4% (inactive),87%,-2.8,0.768,0.176,18.4% (inactive),-0.507 (inactive),-9.4e-06 (inactive),0.0054 (inactive),inactive,47.9% (inactive)

# From PubChem BioAssay
